Results taken from paper PMC10189352 (Molecular Therapy. Nucleic Acids, 2023).

Legend:
BRD4 chromatin occupancy = test: BRD4 ChIP-seq in murine AML cells; assay type: cell-based; conditions: regions enriched with H3K27ac
[1] = test system: BD2 vs BD1 of BET proteins; conditions: approximately; cited from earlier work
[2] = test system: RNA polymerase II chromatin occupancy; test: RNA Pol II ChIP-seq in murine AML cells; assay type: cell-based; conditions: BRD4-occupied sites
MYC = test: Western blot of MYC protein in murine AML cells; assay type: cell-based; conditions: murine MLL-AF9, Nras^G12D AML cells, 6 h, RVX-208 1 μM, OTX-015 1 μM, candidates 10 μM
Outline: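 Whole-cell lysates were prepared after the 6 h treatment and probed for MYC by western blot. DMSO-treated cells were the vehicle control.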

PDA organoids = test: PDA organoid growth; assay type: cell-based, mouse; conditions: 24, 48, and 72 h, light microscopy; CellTiter Glo-3D
Outline: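 PDA organoids were treated with test compound or DMSO and imaged by light microscopy at 24, 48 and 72 h. Growth was quantified with CellTiter-Glo 3D. Data are shown as mean ± SEM, and p-values came from Student's t test.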

[3] = test system: BRD4 occupancy at e1-e5 Myc enhancers; test: BRD4 ChIP-qPCR at Myc enhancers in murine AML cells; assay type: cell-based
[4] = test system: murine AML cells (MLL-AF9; Nras^G12D); test: RNA-seq and GSEA in murine AML cells; assay type: cell-based; conditions: RNA-seq; for mRNA levels of JQ1-rapid target genes (n = 50): relative to DMSO
Hexim1 mRNA = test: RT-qPCR of Hexim1 in murine AML cells; assay type: cell-based; conditions: 6 h treatment
human AML cells = test: Methylcellulose-based colony formation of human AML cells; assay type: cell-based; conditions: semi-solid methylcellulose (Figure 3E)
c-Kit surface expression = test: Flow cytometric analysis of c-Kit in murine AML cells; assay type: cell-based; conditions: 48 h, flow cytometry
[5] = test system: murine AML cells expressing Myc cDNA; test: Ectopic Myc cDNA expression rescue in murine AML cells; assay type: cell-based; conditions: murine AML cells transduced with Myc cDNA MSCV retrovirus
SW-480 cells = test: Colony formation of adherent cancer cells; assay type: cell-based, human; conditions: dose-dependent; after 5 days of treatment
AsPC-1 cells = test: Colony formation of adherent cancer cells; assay type: cell-based, human; conditions: dose-dependent; after 5 days of treatment
[6] = test system: human leukemia cell lines; test: Proliferation assay of human leukemia cell lines; assay type: cell-based; conditions: 48 h, normalized to DMSO-treated cells
Outline: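 Human leukemia cell lines were grown with test compound. Proliferation rate was normalised to DMSO-treated cells; n = 3, mean ± SEM.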

[7] = test system: MLL-AF9;Nras^G12D AML cells; test: Propidium iodide staining of murine AML cells; assay type: cell-based; conditions: 48 h (Figure 3D)

SMILES | BRD4 chromatin occupancy (ChIP-seq) (BRD4 chromatin occupancy) | stronger binding affinity toward BD2 than BD1 [1] | RNA Pol II chromatin binding (ChIP-seq) [2] | MYC protein expression (MYC) | PDA organoid growth (PDA organoids) | BRD4 occupancy at e1-e5 Myc enhancers [3] | LSC signature genes (GSEA) [4] | mRNA levels of JQ1-rapid target genes (n = 50) [4] | increase of Hexim1 mRNA expression (Hexim1 mRNA) [fold] | ability to form colonies on methylcellulose (human AML cells) | c-Kit surface expression (c-Kit surface expression) | effect of ectopic Myc expression on drug sensitivity [5] | clonogenic growth of SW-480 cells (SW-480 cells) | clonogenic growth of AsPC-1 cells (AsPC-1 cells) | anti-proliferative activity in K562, NOMO-1, JURKAT, and HL-60 [6] | anti-proliferative activity in MV4-11, KASUMI-1, MOLM-13, and THP-1 [6] | proliferation of leukemia cells [7] | expression of genes close to the BBC1115-sensitive 330 regions (GSEA) ([4]; vs DMSO)
COc1cc(OC)c2c(=O)[nH]c(-c3cc(C)c(OCCO)c(C)c3)nc2c1 [RVX-208, apabetalone] | negligible | 10- to 100 fold | negligible | only modestly affected MYC protein expression | but not RVX-208, attenuated PDA organoid growth | negligible effect on the BRD4 occupancy at e1-e5 | insignificant | downregulated some but not all JQ1-rapid targets | – | – | – | – | – | – | – | – | – | –
Cc1sc2c(c1C)C(c1ccc(Cl)cc1)=N[C@@H](CC(=O)Nc1ccc(O)cc1)c1nnc(C)n1-2 [OTX-015, birabresib] | – | – | – | downregulated MYC protein levels | attenuated PDA organoid growth | impaired the occupancy of BRD4 at the e1-e5 Myc enhancers | significantly suppressed the LSC signature genes | strongly downregulated all JQ1-rapid targets | > 20 | substantially suppressed | downregulated c-Kit | ectopic Myc expression conferred resistance | markedly inhibit clonogenic growth | markedly inhibit clonogenic growth | minimal sensitivity | broad growth-suppressive effect | inhibited the proliferation of leukemia cells | significantly downregulated
